# Experimental data reported in ChEMBL document CHEMBL1629421, “Isochaihulactone analogues: synthesis and anti-proliferative activity of novel dibenzylbutyrolactones” (2010).
# Key:
# Assay type in all cases: functional
# MCF7 [1] = test: Growth inhibition of human MCF7 cells at 25 ug/ml after 24 hrs by MTT colorimetric assay; conditions: MCF7, 24 h, read-out: GI
# Outline: (§1)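 Cells kept in RPMI 1640 with 10% FBS, 1% L-glutamine and penicillin-streptomycin at 37 °C, 5% CO2, and harvested with trypsin-EDTA. Seeded at 4 × 10⁴ cells/well, grown 24 h, then exposed to compound for 24 h at 37 °C. Medium replaced with phenol red-free medium, MTT (2 mg/ml) added for 4 h, formazan dissolved in isopropanol, A492 read. Inhibition taken versus untreated control wells; mean ± SD of three independent experiments.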
# MDA-MB-231 [2] = test: Growth inhibition of human MDA-MB-231 cells at 50 ug/ml after 24 hrs by MTT colorimetric assay; conditions: MDA-MB-231, 24 h, read-out: GI; outline: as §1
# MDA-MB-231 [3] = test: Growth inhibition of human MDA-MB-231 cells at 25 ug/ml after 24 hrs by MTT colorimetric assay; conditions: MDA-MB-231, 24 h, read-out: GI; outline: as §1
# MCF7 [4] = test: Growth inhibition of human MCF7 cells at 50 ug/ml after 24 hrs by MTT colorimetric assay; conditions: MCF7, 24 h, read-out: GI; outline: as §1
# T47D = test: Growth inhibition of human T47D cells at 25 ug/ml after 24 hrs by MTT colorimetric assay; conditions: read-out: GI; outline: as §1
Compound,inhibition of growth at 25 µg/mL (MCF7 [1]),inhibition of growth at 50 µg/mL (MDA-MB-231 [2]),inhibition of growth at 25 µg/mL (MDA-MB-231 [3]),inhibition of growth at 50 µg/mL (MCF7 [4]),inhibition of growth at 25 µg/mL (T47D)
O=C1OC[C@H](Cc2ccc3c(c2)OCO3)[C@H]1[C@H](O)c1ccc([N+](=O)[O-])cc1,24.6%,20.1%,17.9%,17.9%,
O=C1OC[C@H](Cc2ccc3c(c2)OCO3)[C@H]1[C@H](O)c1ccccc1Cl,15.8%,47.3%,34.8%,7.5%,50.2%
O=C1OC[C@H](Cc2ccc3c(c2)OCO3)[C@H]1[C@@H](O)c1ccccc1Cl,8.5%,26.4%,19%,31.9%,52.9%
O=C1OC[C@H](Cc2ccc3c(c2)OCO3)[C@H]1Cc1ccccc1,17%,36.2%,26.2%,46%,61.9%
COc1ccc(C(O)[C@H]2C(=O)OC[C@@H]2Cc2ccc3c(c2)OCO3)cc1 (mixture of isomers),42.7%,48.8%,10.1%,22.4%,
COc1cccc(C(O)[C@H]2C(=O)OC[C@@H]2Cc2ccc3c(c2)OCO3)c1 (mixture of isomers),-3.8%,41.9%,14.5%,12.2%,
COc1cc(C(O)[C@H]2C(=O)OC[C@@H]2Cc2ccc3c(c2)OCO3)cc(OC)c1OC (mixture of isomers),5.2%,10.2%,-1.9%,37.7%,50.1%
O=C1OC[C@H](Cc2ccc3c(c2)OCO3)[C@H]1C(O)c1ccc([N+](=O)[O-])cc1 (mixture of isomers),7.2%,29%,22.5%,38.8%,
O=C1OC[C@H](Cc2ccc3c(c2)OCO3)[C@H]1C(O)c1ccccc1[N+](=O)[O-] (mixture of isomers),21.9%,35.1%,7.9%,-0.2%,38.1%
COc1cccc2c1C(=O)c1c(O)c3c(c(O)c1C2=O)C[C@@](O)(C(=O)CO)C[C@@H]3O[C@H]1C[C@H](N)[C@H](O)[C@H](C)O1 [DOXORUBICIN],54.6%,48.8%,57.9%,31.8%,60%
CC/C(=C(\c1ccccc1)c1ccc(OCCN(C)C)cc1)c1ccccc1 [TAMOXIFEN],65.7%,67.7%,58.6%,25%,67.8%
